# In ChEMBL document CHEMBL2321851, “Synthesis and biological evaluation of novel coumarin-pyrazoline hybrids endowed with phenylsulfonyl moiety as antitumor agents” (Eur J Med Chem, 2013):
# The source made the active and inactive calls. No cut-off for these calls is given here.
# System: NCI-H23
# Assay: Growth inhibition of human NCI-H23 cells at 10 uM after 48 hrs by sulforhodamine B assay
# Assay type: functional, cell-based
# Method in brief: (§1)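 NCI-60 one-dose primary screen at 10^-5 M. Cells grown in RPMI 1640 with 5% FBS and 2 mM L-glutamine and plated by doubling time. Preincubated 24 h at 37 °C under 5% CO2. Drug exposure 48 h. Cells fixed with cold TCA and stained with 0.4% SRB; absorbance read at 515 nm. Reported as percent growth of treated versus untreated control.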
row,SMILES,growth inhibition (GI)
1,COc1ccc2ccc(=O)oc2c1C1=NN(S(=O)(=O)c2ccccc2)C(c2ccc(SC)cc2)C1 (stereo not drawn),inactive

# System: CCRF-CEM
# Assay: Growth inhibition of human CCRF-CEM cells at 10 uM after 48 hrs by sulforhodamine B assay
# Assay type: functional, cell-based
# Method in brief: (§2)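 Single-dose primary screen at 10^-5 M across the ~60-line panel grown in RPMI 1640 with 5% FBS and 2 mM glutamine, 48 h exposure at 37 °C. Cells TCA-fixed and SRB-stained, absorbance at 515 nm. Output is percent growth of treated versus untreated control cells.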
row,SMILES,growth inhibition (GI)
1,COc1ccc2ccc(=O)oc2c1C1=NN(S(=O)(=O)c2ccccc2)C(c2ccc(SC)cc2)C1 (stereo not drawn),inactive

# System: HOP-92
# Assay: Growth inhibition of human HOP92 cells at 10 uM after 48 hrs by sulforhodamine B assay
# Assay type: functional, cell-based
# Method in brief: as §2
row,SMILES,growth inhibition (GI)
1,COc1ccc2ccc(=O)oc2c1C1=NN(S(=O)(=O)c2ccccc2)C(c2ccc(SC)cc2)C1 (stereo not drawn),inactive

# System: SK-MEL-2
# Assay: Growth inhibition of human SK-MEL-2 cells at 10 uM after 48 hrs by sulforhodamine B assay
# Assay type: functional, cell-based
# Method in brief: as §1
row,SMILES,growth inhibition (GI)
1,COc1ccc2ccc(=O)oc2c1C1=NN(S(=O)(=O)c2ccccc2)C(c2ccc(SC)cc2)C1 (stereo not drawn),inactive

# System: T47D
# Assay: Growth inhibition of human T47D cells at 10 uM after 48 hrs by sulforhodamine B assay
# Assay type: functional, cell-based
# Method in brief: (§3)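 NCI-60 one-dose primary screen at 10^-5 M. Cells were grown in RPMI 1640 with 5% FBS and 2 mM L-glutamine and plated at 5,000–40,000 cells/well depending on doubling time. After 24 h preincubation at 37 °C in 5% CO2, drug was added for 48 h. Cells were fixed with TCA and stained with SRB, and absorbance was read at 515 nm. Values are growth percent versus untreated control.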
row,SMILES,growth inhibition (GI)
1,COc1ccc2ccc(=O)oc2c1C1=NN(S(=O)(=O)c2ccccc2)C(c2ccc(SC)cc2)C1 (stereo not drawn),inactive

# System: IGROV-1
# Assay: Growth inhibition of human IGROV1 cells at 10 uM after 48 hrs by sulforhodamine B assay
# Assay type: functional, cell-based
# Method in brief: as §2
row,SMILES,growth inhibition (GI)
1,COc1ccc2ccc(=O)oc2c1C1=NN(S(=O)(=O)c2ccccc2)C(c2ccc(SC)cc2)C1 (stereo not drawn),inactive

# System: SK-OV-3
# Assay: Growth inhibition of human SKOV3 cells at 10 uM after 48 hrs by sulforhodamine B assay
# Assay type: functional, cell-based
# Method in brief: as §1
row,SMILES,growth inhibition (GI)
1,COc1ccc2ccc(=O)oc2c1C1=NN(S(=O)(=O)c2ccccc2)C(c2ccc(SC)cc2)C1 (stereo not drawn),inactive

# System: U-251
# Assay: Growth inhibition of human U251 cells at 10 uM after 48 hrs by sulforhodamine B assay
# Assay type: functional, cell-based
# Method in brief: as §3
row,SMILES,growth inhibition (GI)
1,COc1ccc2ccc(=O)oc2c1C1=NN(S(=O)(=O)c2ccccc2)C(c2ccc(SC)cc2)C1 (stereo not drawn),inactive

# System: OVCAR-8
# Assay: Growth inhibition of human OVCAR8 cells at 10 uM after 48 hrs by sulforhodamine B assay
# Assay type: functional, cell-based
# Method in brief: as §1
row,SMILES,growth inhibition (GI)
1,COc1ccc2ccc(=O)oc2c1C1=NN(S(=O)(=O)c2ccccc2)C(c2ccc(SC)cc2)C1 (stereo not drawn),inactive

# System: K562
# Assay: Growth inhibition of human K562 cells at 10 uM after 48 hrs by sulforhodamine B assay
# Assay type: functional, cell-based
# Method in brief: as §2
row,SMILES,growth inhibition (GI)
1,COc1ccc2ccc(=O)oc2c1C1=NN(S(=O)(=O)c2ccccc2)C(c2ccc(SC)cc2)C1 (stereo not drawn),inactive

# System: RXF 393
# Assay: Growth inhibition of human RXF393 cells at 10 uM after 48 hrs by sulforhodamine B assay
# Assay type: functional, cell-based
# Method in brief: as §1
row,SMILES,growth inhibition (GI)
1,COc1ccc2ccc(=O)oc2c1C1=NN(S(=O)(=O)c2ccccc2)C(c2ccc(SC)cc2)C1 (stereo not drawn),inactive

# System: SK-MEL-5
# Assay: Growth inhibition of human SK-MEL-5 cells at 10 uM after 48 hrs by sulforhodamine B assay
# Assay type: functional, cell-based
# Method in brief: as §1
row,SMILES,growth inhibition (GI)
1,COc1ccc2ccc(=O)oc2c1C1=NN(S(=O)(=O)c2ccccc2)C(c2ccc(SC)cc2)C1 (stereo not drawn),inactive

# System: Malme-3M
# Assay: Growth inhibition of human MALME-3M cells at 10 uM after 48 hrs by sulforhodamine B assay
# Assay type: functional, cell-based
# Method in brief: as §2
row,SMILES,growth inhibition (GI)
1,COc1ccc2ccc(=O)oc2c1C1=NN(S(=O)(=O)c2ccccc2)C(c2ccc(SC)cc2)C1 (stereo not drawn),inactive
